Data set [1] concerns the target T1, Melanin-concentrating hormone receptor 1 (Rattus norvegicus, UniProt P97639). The data set can be described thus: Antagonist activity at rat MCH1 receptor expressed in HEK293 cells by FLIPR calcium mobility assay. The data set is classed as functional, cell-based.
In data set [2] the target is D(2) dopamine receptor (Homo sapiens, UniProt P14416). The data set can be described thus: Displacement of [3H]spiperone from human recombinant dopamine D2 receptor. A general note: In a radioligand displacement assay an active substance lowers the binding of a labelled ligand.
Sequence of D(2) dopamine receptor (P14416 whole entry): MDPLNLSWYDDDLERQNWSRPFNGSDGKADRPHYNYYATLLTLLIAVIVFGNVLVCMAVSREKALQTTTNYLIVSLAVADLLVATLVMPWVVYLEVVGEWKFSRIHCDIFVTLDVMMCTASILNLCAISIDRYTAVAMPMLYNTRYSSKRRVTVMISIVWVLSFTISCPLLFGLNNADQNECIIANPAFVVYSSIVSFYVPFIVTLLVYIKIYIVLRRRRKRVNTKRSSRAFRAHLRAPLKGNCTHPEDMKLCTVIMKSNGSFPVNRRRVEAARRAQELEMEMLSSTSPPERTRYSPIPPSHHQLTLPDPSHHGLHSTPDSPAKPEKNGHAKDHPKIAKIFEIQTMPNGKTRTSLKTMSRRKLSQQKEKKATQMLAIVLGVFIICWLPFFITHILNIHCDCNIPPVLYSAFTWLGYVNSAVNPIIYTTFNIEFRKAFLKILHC
Data set [3] has as its target T1, Melanin-concentrating hormone receptor 1. The data set can be described thus: Displacement of [3H]T-226296 from rat recombinant MCH1 receptor.
Data set [4] addresses T2, Alpha-1A adrenergic receptor (Homo sapiens, UniProt P35348).
T2 sequence (P35348 whole entry): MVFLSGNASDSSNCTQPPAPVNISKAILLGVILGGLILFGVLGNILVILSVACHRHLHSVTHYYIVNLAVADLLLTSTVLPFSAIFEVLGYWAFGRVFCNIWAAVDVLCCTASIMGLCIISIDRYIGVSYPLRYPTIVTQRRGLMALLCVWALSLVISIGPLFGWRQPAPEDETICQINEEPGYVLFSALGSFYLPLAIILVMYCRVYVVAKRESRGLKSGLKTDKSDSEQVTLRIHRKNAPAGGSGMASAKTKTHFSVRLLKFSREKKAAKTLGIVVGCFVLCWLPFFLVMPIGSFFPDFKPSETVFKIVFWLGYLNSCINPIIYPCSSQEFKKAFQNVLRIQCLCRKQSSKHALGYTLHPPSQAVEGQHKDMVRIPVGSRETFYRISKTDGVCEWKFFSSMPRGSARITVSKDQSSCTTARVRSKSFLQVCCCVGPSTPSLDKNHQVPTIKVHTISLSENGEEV
The data set can be described thus: Displacement of [125I]HEAT from human recombinant adrenergic alpha-1A receptor.

In data set [5] the test system is Rattus norvegicus. The data set can be described thus: Inhibition of MCH-stimulated water intake in rat at 1 mg/kg, po. Type of data set: functional, organism-based. The arrangement: dose 1 mg/kg.
The subject of data set [6] is Rattus norvegicus. The data set can be described thus: Inhibition of MCH-stimulated water intake in rat at 10 mg/kg, po. The data set is classed as functional, organism-based. Set-up: dose 10 mg/kg.
The subject of data set [7] is Rattus norvegicus. The data set can be described thus: Inhibition of MCH-stimulated water intake in rat at 2.5 mg/kg, po. The data set is classed as functional, organism-based. The arrangement: dose 2.5 mg/kg.
Data set [8] in a line: Ratio of drug level in brain to plasma in rat at 10 mg/kg, po. The arrangement: dose 10 mg/kg, route oral. Type of data set: ADME, organism-based. A digest of the protocol: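 Rats received a single oral dose in a study separate from the main PK study. Brain and plasma concentrations were measured 4 h after dosing (n = 2), and the ratio was taken as brain level over plasma level. The limit of quantitation was 2 ng/mL for plasma and 2 ng/g for brain.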

Data set [9] in a line: Volume of distribution at steady state in rat. Type of data set: ADME, organism-based. Particulars: in vivo, read-out: Vss.
Data set [10] can be described thus: Half life in rat at 2 mg/kg, po and 1 mg/kg iv. The data set is classed as ADME, organism-based. Particulars: in vivo.
In data set [11] the test system is Rattus norvegicus. The data set can be described thus: Anxiolytic activity in rat assessed as social interaction time at 0.3 mg/kg, po after 1 hr relative to control.
The nature of data set [12]: Blood clearance in rat at 2 mg/kg, po and 1 mg/kg iv. The data set is classed as ADME, organism-based. As to conditions: whole blood.
A short description of data set [13]: Drug level in brain at 10 mg/kg, po after 4 hrs. Type of data set: ADME, organism-based. Set-up: dose 10 mg/kg, route oral. Particulars: rat, read-out: Drug uptake. The essentials: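 Separate rat experiment: single 10 mg/kg oral dose, brain and plasma exposures measured 4 h after dosing (n = 2); brain level expressed in ng/g, also as brain/plasma ratio.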

Data set [14] in a line: Plasma clearance in rat at 2 mg/kg, po and 1 mg/kg iv. Type of data set: ADME, organism-based.
Data set [15] is described as follows: Bioavailability in rat at 2 mg/kg, po and 1 mg/kg iv. Type of data set: ADME, organism-based. Particulars: in vivo.

Structures are written as SMILES. The source made the active and inactive calls. The calls are words filed in the database; no cut-off is given here.

T1 sequence (P97639 whole entry): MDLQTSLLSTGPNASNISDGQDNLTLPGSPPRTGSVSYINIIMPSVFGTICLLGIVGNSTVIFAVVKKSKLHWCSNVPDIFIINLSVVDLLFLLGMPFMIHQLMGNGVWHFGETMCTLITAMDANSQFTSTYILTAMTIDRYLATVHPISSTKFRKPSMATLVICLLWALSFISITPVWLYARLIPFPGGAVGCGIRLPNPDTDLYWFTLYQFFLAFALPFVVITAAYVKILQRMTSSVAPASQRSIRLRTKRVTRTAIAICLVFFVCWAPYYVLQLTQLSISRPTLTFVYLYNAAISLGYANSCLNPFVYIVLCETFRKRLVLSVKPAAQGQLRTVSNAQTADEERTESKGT

In the case of `CC(C)C(=O)Nc1cccc(C2CCN(Cc3cccc(Oc4cccc(C(F)(F)F)c4)c3)CC2)c1`, the IC50 in data set [1] was found to be 5400 nM.
With `CC(C)C(=O)Nc1cccc(C2CCN(Cc3ccc(Oc4ccc(Cl)c(Cl)c4)cc3)CC2)c1`, the Ki came out at 2900 nM in data set [2], 8.2 nM in [3] and 34000 nM in [4]. In addition, the IC50 in data set [1] was found to be 710 nM.
For the compound `CC(C)C(=O)Nc1cccc(C2CCN(Cc3cccc(Oc4ccc(Cl)cc4)c3)CC2)c1`, in data set [3], the Ki was determined as 23 nM. Moreover, the half-inhibitory concentration (IC50) in data set [1] was 2000 nM.
On to `CC(=O)Nc1cccc(C2CCN(CCCC(=O)c3ccccc3)CC2)c1`, for which the Ki in [3] came out at 350 nM. The IC50 in data set [1] came out at 2700 nM.
For the compound `COc1ccc(Oc2cccc(CN3CCC(c4cccc(NC(=O)C(C)C)c4)CC3)c2)cc1`, the inhibition constant Ki in data set [2] came to 1000 nM.
For `CC(C)C(=O)Nc1cccc(C2CCN(CCCC(=O)c3ccc(Cl)cc3)CC2)c1`, the Ki in data set [2] was 610 nM; in data set [3], 5 nM. Also, the IC50 in data set [1] turned out to be 72 nM.
On to `CC(=O)Nc1cccc(C2CCN(CCCC(=O)c3ccc(C)cc3)CC2)c1`, for which the IC50 in data set [1] amounted to 2400 nM.
For `CC(C)C(=O)Nc1cccc(C2CCN(Cc3cccc(Oc4ccc(Cl)c(Cl)c4)c3)CC2)c1`, the Ki in data set [3] is 18 nM. For the same compound, in data set [1], the IC50 worked out at 2600 nM.
In the case of `CC(C)C(=O)Nc1cccc(C2CCN(Cc3cccc(Oc4cc(Cl)cc(Cl)c4)c3)CC2)c1`, the Ki in data set [3] was determined as 140 nM. For the same compound, the IC50 in data set [1] is 1400 nM.
In the case of `CC(=O)Nc1cccc(C2CCN(CCCC(=O)c3ccc(Cl)cc3)CC2)c1`, the Ki stood at 1400 nM in data set [2] and 70 nM in [3]. In data set [1], the IC50 came out at 570 nM.
In the case of `CC(C)C(=O)Nc1cccc(C2CCN(Cc3ccc(Oc4ccc(Cl)cc4)cc3)CC2)c1`, the Ki in data set [2] was determined as 110 nM; in [3], 5.3 nM. Besides, the IC50 in data set [1] was determined as 350 nM.
On to `Cc1ccc(Oc2cccc(CN3CCC(c4cccc(NC(=O)C(C)C)c4)CC3)c2)cc1`, for which, in data set [2], the Ki stood at 1300 nM.
As for `CC(C)C(=O)Nc1cccc(C2CCN(Cc3cccc(Oc4ccc(C(C)(C)C)cc4)c3)CC2)c1`, in data set [3], the Ki is 540 nM.
In the case of `O=C(Cc1ccccc1)Nc1cccc(C2CCN(CCCC(=O)c3ccc(Cl)cc3)CC2)c1`, the Ki in [2] worked out at 780 nM.
With `COc1ccc(Oc2ccc(CN3CCC(c4cccc(NC(=O)C(C)C)c4)CC3)cc2)cc1`, the Ki in [2] is 1400 nM. The IC50 in data set [1] is 720 nM.
For `COCC1=C(C(=O)OC)[C@H](c2ccc(F)c(F)c2)N(C(=O)NCCCN2CCC(c3cccc(NC(C)=O)c3)CC2)C(=O)N1` [SNAP-7941], the Ki in data set [2] was 2800 nM; in [4], 40 nM.
On to `O=C(CCCN1CCC(c2cccc(NC(=O)C3CCCCC3)c2)CC1)c1ccc(Cl)cc1`, for which, in [3], the Ki worked out at 200 nM.
`Cc1ccc(C2CCN(Cc3ccc(Oc4ccc(F)c(F)c4)cc3)CC2)cc1NC(=O)C(C)C`: the values for the Ki in data set [2], in data set [3] and in [4] were 400 nM, 27 nM and 1010 nM, respectively. Also, the IC50 in data set [1] came to 360 nM.
Regarding `CC(C)C(=O)Nc1cccc(C2CCN(Cc3ccc(Oc4ccccc4)cc3)CC2)c1`, the Ki in data set [2] is 120 nM; in data set [3] it was 10 nM. The IC50 in [1] amounted to 320 nM.
Consider `CC(=O)Nc1cccc(C2CCN(CCCC(=O)c3ccc(C)c(C)c3)CC2)c1`, for which the Ki in [3] worked out at 100 nM. The IC50 in data set [1] came to 1300 nM.
On to `Cc1ccc(NC(=O)C(C)C)cc1C1CCN(Cc2ccc(Oc3ccc(F)c(F)c3)cc2)CC1`, for which the result in data set [5], in data set [6] and in [7] was Active. Moreover, the figures for the Ki in data set [2] and in data set [4] were 7400 nM and 180 nM, respectively. Also, the Kp in data set [8] came to 2.3. Also, the Vd in data set [9] worked out at 29 L/kg. In data set [10], this compound showed a half-life of 312 min. The Time in data set [11] came to 81 s. Besides, the figures for the clearance in data set [12] and in data set [14] were 55 mL/min/kg and 70 mL/min/kg, respectively. For the same compound, in data set [13], the concentration at 4 h is 184 ng/g. Moreover, the IC50 in data set [1] is 230 nM. The compound also gave a bioavailability in [15] of 59%.
For `O=C(CCCN1CCC(O)(c2ccc(Cl)cc2)CC1)c1ccc(Cl)cc1` [CHLOROHALOPERIDOL], the Ki came to 190 nM in data set [2], 350 nM in [3] and 150 nM in data set [4].
In the case of `CC(C)C(=O)Nc1cccc(C2CCN(Cc3ccc(Oc4ccc(F)c(F)c4)cc3)CC2)c1`, the Ki in data set [2] came to 470 nM; in [4], 200 nM.
`CC(=O)Nc1cccc(C2CCN(CCCC(=O)c3ccc(Oc4ccccc4)cc3)CC2)c1`: the Ki in data set [3] was determined as 490 nM. Further, in data set [1], the IC50 was > 10000 nM.

What is called IC50 is the concentration that inhibits the measured activity by half. One may read the Ki as the dissociation constant of the complex between target and ligand, obtained from inhibition or displacement. In general, Kp refers to tissue or fluid exposure divided by exposure in the circulation. Usually half-life stands for how long it takes for the measured level to halve. Broadly, the bioavailability is dose-corrected exposure relative to a reference, in per cent. High values mean good availability, low ones poor availability.

The values above are taken from ChEMBL document CHEMBL1148741, “Synthesis and SAR investigations for novel melanin-concentrating hormone 1 receptor (MCH1) antagonists part 2: A hybrid strategy combining key fragments of HTS hits” (J Med Chem, 2007).
